Measured values published in ChEMBL document CHEMBL3243972, “Analogues of ornithine as inhibitors of ornithine decarboxylase. New deductions concerning the topography of the enzyme's active site” (J Med Chem, 1978).
Activity calls are given as the source filed them. The rule behind the calls is not given here.

Key:
Ornithine decarboxylase [1] = target: T1, Ornithine decarboxylase (Rattus norvegicus, UniProt P09057); assay: Competitive inhibition of ornithine decarboxylase in rat HTC cells using DL-[1-14C]ornithine as substrate after 1 hr by dixon plot analysis; format: cell-based
T1 sequence (P09057 whole entry): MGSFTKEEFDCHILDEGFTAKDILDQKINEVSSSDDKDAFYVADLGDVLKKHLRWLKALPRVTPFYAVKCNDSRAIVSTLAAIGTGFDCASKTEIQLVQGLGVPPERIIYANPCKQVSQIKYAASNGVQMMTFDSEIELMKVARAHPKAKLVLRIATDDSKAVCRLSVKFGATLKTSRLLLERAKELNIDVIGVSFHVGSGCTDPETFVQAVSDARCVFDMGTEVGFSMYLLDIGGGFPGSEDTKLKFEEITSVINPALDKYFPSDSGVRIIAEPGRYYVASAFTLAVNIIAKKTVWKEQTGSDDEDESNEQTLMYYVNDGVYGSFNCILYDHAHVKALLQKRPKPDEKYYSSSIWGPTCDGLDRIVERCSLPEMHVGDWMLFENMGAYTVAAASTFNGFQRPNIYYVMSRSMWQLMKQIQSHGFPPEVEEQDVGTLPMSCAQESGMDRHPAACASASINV
In short: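 HTC hepatoma cell ODC; sodium phosphate pH 7.1 assay with PLP 0.1 µmol, DTT 5 µmol, DL-[1-14C]ornithine 0.043 µmol, L-ornithine 0.8 µmol, final 0.95 mL; enzyme added to start; 14CO2 measured after 1 h at 37 °C. KI from Dixon plots, or for some values from ID50 at ornithine equal to KM, taking KI = ID50/2.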

Ornithine decarboxylase [2] = target: T2, Ornithine decarboxylase (Bos taurus, UniProt P27117); assay: Competitive inhibition of bull prostate ornithine decarboxylase using DL-[1-14C]ornithine as substrate after 1 hr by dixon plot analysis; design: species or system Prostate gland
T2 sequence (P27117 whole entry): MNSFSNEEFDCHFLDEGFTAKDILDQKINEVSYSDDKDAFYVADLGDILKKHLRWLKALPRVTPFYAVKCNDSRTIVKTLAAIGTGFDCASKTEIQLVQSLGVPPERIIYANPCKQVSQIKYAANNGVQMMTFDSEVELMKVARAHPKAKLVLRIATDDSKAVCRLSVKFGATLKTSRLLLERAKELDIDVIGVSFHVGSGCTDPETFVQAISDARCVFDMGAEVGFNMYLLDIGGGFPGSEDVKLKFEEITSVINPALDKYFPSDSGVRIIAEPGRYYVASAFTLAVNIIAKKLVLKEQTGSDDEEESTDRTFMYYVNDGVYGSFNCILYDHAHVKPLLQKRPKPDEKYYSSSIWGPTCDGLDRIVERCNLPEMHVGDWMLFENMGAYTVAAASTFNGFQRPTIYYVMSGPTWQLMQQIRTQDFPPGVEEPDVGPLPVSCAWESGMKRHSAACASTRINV
In short: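 Bull prostate ODC purified ~fourfold: homogenized at 4 °C in Tris-HCl 10 mM pH 7.2, sucrose, EDTA, DTT 5 mM, PLP 0.1 mM; 20000g and 105000g spins, 20–50% (NH4)2SO4 cut, dialysis. Assay in 0.95 mL Tris-HCl pH 7.2 with PLP 0.1 µmol, DTT 5 µmol, DL-[1-14C]ornithine 0.043 µmol, L-ornithine 0.8 µmol; 14CO2 counted after 1 h at 37 °C; KI from Dixon plots, least-squares fit.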

Ornithine decarboxylase [3] = target: T1, Ornithine decarboxylase; assay: Competitive inhibition of rat liver ornithine decarboxylase using DL-[1-14C]ornithine as substrate after 1 hr by dixon plot analysis
In short: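 ODC from livers of rats given thioacetamide 18 h before sacrifice, ~tenfold purified by acid treatment at pH 4.6. Incubation: sodium phosphate pH 7.1, PLP 0.1 µmol, DTT 5 µmol, DL-[1-14C]ornithine 0.043 µmol plus L-ornithine 0.8 µmol in 0.95 mL; 14CO2 release after 1 h at 37 °C; KI from Dixon plots by least-squares fit.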

[4] = Binding affinity to pyridoxal-phosphate
[5] = target: Ornithine decarboxylase (Bos taurus); assay: Inhibition of bull prostate ornithine decarboxylase
[6] = target: T3, Ornithine decarboxylase (Rattus norvegicus) (UniProt P09057); assay: Competitive inhibition of rat liver ornithine decarboxylase using DL-[1-14C]ornithine as substrate at 4 mM after 1 hr by dixon plot analysis
T3 sequence (whole entry): T1 sequence (P09057 whole entry)

[7] = target: T3, Ornithine decarboxylase (Rattus norvegicus); assay: Competitive inhibition of rat liver ornithine decarboxylase using DL-[1-14C]ornithine as substrate at 1 mM after 1 hr by dixon plot analysis
[8] = target: T3, Ornithine decarboxylase (Rattus norvegicus); assay: Competitive inhibition of rat liver ornithine decarboxylase using DL-[1-14C]ornithine as substrate at 0.25 mM after 1 hr by dixon plot analysis
[9] = target: T3, Ornithine decarboxylase (Rattus norvegicus); assay: Competitive inhibition of ornithine decarboxylase in rat HTC cells using DL-[1-14C]ornithine as substrate at 1 mM after 1 hr by dixon plot analysis; format: cell-based
Ornithine decarboxylase [10] = target: T1, Ornithine decarboxylase; assay: Competitive inhibition of Sprague-Dawley rat prostate ornithine decarboxylase using DL-[1-14C]ornithine as substrate by liquid scintillation counting analysis; design: species or system Prostate gland
[11] = target: T3, Ornithine decarboxylase (Rattus norvegicus); assay: Inhibition of rat prostate ornithine decarboxylase at 10 mM; details: Prostate gland

Ki (Ornithine decarboxylase [2])	Ki (Ornithine decarboxylase [3])	Kd [4]	SMILES	further results
70 µM	120 µM		NCCCC(N)c1nnn[nH]1 (centres undefined)	Ki (Ornithine decarboxylase [1]; read-out: Ki): 140 µM
4400 µM		900 µM	CC(N)(CCCNCCCN)C(=O)O (racemic; 3)	Ki (Ornithine decarboxylase [1]; htc): Not Active
			NC/C=C/C(N)C(=O)O (racemic)	Ki [5]: 4400 µM
	70 µM		N[C@H]1CC[C@](N)(C(=O)O)CC1	Ki (Ornithine decarboxylase [1]; read-out: Ki): 70 µM
5500 µM			CC(N)(CCCNCCCN)C(=O)O (racemic; 8)	
			CC(N)(CCCCN)C(=O)O (racemic)	inhibition [6]: inactive
1000 µM	1300 µM		C[C@@](N)(CCCN)C(=O)O	Ki (Ornithine decarboxylase [1]; read-out: Ki): 1050 µM
740 µM	500 µM	5360 µM	CNCCCC(C)(N)C(=O)O (racemic)	
		800 µM	NCCCCN [PUTRESCINE]	
	40 µM		CC(N)(CCCN)C(=O)O (racemic)	Ki (Ornithine decarboxylase [1]; read-out: Ki): 40 µM
			CN(C)CCCC(C)(N)C(=O)O (racemic)	inhibition [7]: inactive
			CC(N)(CCN)C(=O)O (racemic)	inhibition [6]: inactive
			N[C@H]1CC[C@@](N)(C(=O)O)CC1	inhibition [8]: inactive
			NCCC(O)C(N)C(=O)O (racemic)	inhibition [9]: inactive
20 µM	19 µM	2350 µM	C[C@](N)(CCCN)C(=O)O	Ki (Ornithine decarboxylase [1]; read-out: Ki): 20 µM
			NCCCC(N)(CO)C(=O)O (racemic)	inhibition [7]: inactive
3000 µM		700 µM	NCCCCNCCCN [SPERMIDINE]	Ki (Ornithine decarboxylase [10]): 2700 µM
			NCCC[C@@H](N)C(=O)O	inhibition [11]: 25%
		1250 µM	NCCC[C@H](N)C(=O)O [ORNITHINE]	
